The Emax is the maximal effect, on the per cent scale that the assay sets. Usually EC50 stands for the midpoint of the concentration-response curve.

Several values for one entry are separate records, joined by “and”; a condition that tells them apart may be missing. Equal entries are not always repeated.

For data set [1], the species on record is Rattus norvegicus. The data set is described as follows: Percent of maximal contractile response to compound in rat thoracic aorta strips in the presence of nifedipine. Summed up:
(§1)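 Aortic strips were pretreated with nifedipine 10^-6 M for 60 min. The stock was 0.01 M in EtOH, diluted in 0.01 M sodium phosphate, pH 7.4. Cumulative analog curves followed, read 35–45 min after each addition. Emax is expressed relative to the compound alone. Mean ± SEM, n = 3–4; paired comparison.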

Data set [2] is filed under the species Rattus norvegicus. The data set is described as follows: Percent of maximal contractile response to compound with phenoxybenzamine pretreatment on rat thoracic aorta strips. Summed up:
(§2)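 Rat aortic strips (male Sprague-Dawley) were pretreated with phenoxybenzamine 3×10^-6 M for 20 min and washed before cumulative analog curves were run. Responses were taken 20–30 min after each addition. Maximal contraction is expressed relative to 30 μM phenylephrine, obtained before pretreatment. Mean ± SEM, n = 4–7; Student's t test against the untreated control.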

For data set [3], the species on record is Rattus norvegicus. The data set is described as follows: Percent of maximal contractile response to compound without phenoxybenzamine pretreatment on rat thoracic aorta strips. Summed up: (§3)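 Helically cut thoracic aorta strips from male Sprague-Dawley rats (300–450 g) in a 10-mL water-jacketed bath of physiological salt solution. After 1 h equilibration, strips were primed with 10^-8 M phenylephrine, and a phenylephrine curve (10^-9 to 3×10^-5 M) was run. Cumulative analog curves were read 20–30 min after each addition. Emax is given relative to the 30 μM phenylephrine maximum. Mean ± SEM, n = 4–7.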

For data set [4], the species on record is Rattus norvegicus. The data set can be described thus: Percent of maximal contractile response to compound in rat thoracic aorta strips. Summed up:
as §3

Data set [5] is filed under the species Rattus norvegicus. The data set is described as follows: Percent of maximal contractile response to compound in rat thoracic aorta strips in the presence of PBZ and CIR.
The species entered for data set [6] is Rattus norvegicus. The data set can be described thus: Percent of maximal contractile response to compound in rat thoracic aorta strips in the presence of PBZ and IDA. Summed up: (§4)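 Rat aortic strips were given PBZ for 20 min, then washed out and exposed to idazoxan for 60 min before cumulative analog curves (3×10^-8–10^-4 M). Readings were taken 35–45 min after each addition. Response is expressed as % of the 30 μM phenylephrine maximum. Mean ± SEM, n = 3–4.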

The species named for data set [7] is Rattus norvegicus. The data set can be described thus: Concentration that produces 50% of the maximal response to compound in rat thoracic aorta strips. The data set is classed as functional. Summed up:
as §3

The species entered for data set [8] is Rattus norvegicus. The data set is described as follows: Concentration that produces 50% of the maximal response to compound in rat thoracic aorta strips in the presence of PBZ and CIR. Format: functional.
For data set [9], the species on record is Rattus norvegicus. The data set can be described thus: Concentration that produces 50% of the maximal response to compound in rat thoracic aorta strips in the presence of PBZ and IDA. Format: functional. Summed up:
as §4

For data set [10], the species on record is Rattus norvegicus. The data set is described as follows: Concentration that produces 50% of the maximal response to compound in rat thoracic aorta strips in the presence of nifedipine. Format: functional. The method, boiled down: as §1
The species entered for data set [11] is Rattus norvegicus. The data set can be described thus: Concentration that produces 50% of the maximal response to compound with phenoxybenzamine pretreatment on rat thoracic aorta strips. The data set is classed as functional. Summed up: as §2
The species entered for data set [12] is Rattus norvegicus. The data set can be described thus: Concentration that produces 50% of the maximal response to compound without phenoxybenzamine pretreatment on rat thoracic aorta strips. Format: functional. The method, boiled down: as §3
The species named for data set [13] is Rattus norvegicus. The data set can be described thus: Percent of maximal contractile response to compound in rat thoracic aorta strips v.
Data set [14] is filed under the species Rattus norvegicus. The data set is described as follows: Concentration that produces 50% of the maximal response to compound in rat thoracic aorta strips in the presence of PBZ and IDA.
The species named for data set [15] is Rattus norvegicus. The data set is described as follows: Percent of maximal contractile response to compound in rat thoracic aorta strips in the presence of calcium deficient buffer. The method, boiled down: (§5)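 Cumulative analog concentration-response curves were run on rat thoracic aorta strips in calcium-deficient PSS. Responses were read 35–45 min after each addition. Emax is relative to the maximal contraction of the compound alone in normal PSS. Mean ± SEM, n = 3–4; paired t test.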

Data set [16] is filed under the species Rattus norvegicus. The data set can be described thus: Percent of maximal contractile response to compound in rat thoracic aorta strips in the presence of verapamil. The method, boiled down: (§6)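 Verapamil was given for 60 min before cumulative analog curves on rat aortic strips; the methods give 10^-5 M and the table footnote gives 10^-6 M. Responses were read 35–45 min after each addition. Emax is relative to the compound's own maximal contraction without verapamil. Mean ± SEM, n = 3–4.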

Data set [17] is filed under the species Rattus norvegicus. The data set is described as follows: Percent of maximal contractile response to compound in rat thoracic aorta strips presence of PBZ and CIR.
The species entered for data set [18] is Rattus norvegicus. The data set can be described thus: Percent of maximal contractile response to compound in rat thoracic aorta strips in the presence of PBZ and IDA at 0.1 uM. The method, boiled down:
(§7)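 Strips were exposed to 30 nM PBZ for 20 min, washed out, then held in idazoxan for 1 h: 0.1 μM or 1 μM. Analog-induced contractions were read 20–30 min after addition and expressed against the 30 μM phenylephrine maximum obtained before treatment.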

The species named for data set [19] is Rattus norvegicus. The data set can be described thus: Percent of maximal contractile response to compound in rat thoracic aorta strips in the presence of PBZ and IDA at 1 uM. The method, boiled down: as §7
The species named for data set [20] is Rattus norvegicus. The data set is described as follows: Concentration that produces 50% of the maximal response to compound in rat thoracic aorta strips in the presence of PBZ and IDA at 0.1 uM. The data set is classed as functional. Summed up:
as §7

For data set [21], the species on record is Rattus norvegicus. The data set can be described thus: Concentration that produces 50% of the maximal response to compound in rat thoracic aorta strips in the presence of PBZ and IDA at 1 uM. The data set is classed as functional. The method, boiled down:
as §7

For data set [22], the species on record is Rattus norvegicus. The data set can be described thus: Concentration that produces 50% of the maximal response to compound in rat thoracic aorta strips in the presence of calcium deficient buffer. The data set is classed as functional. Summed up:
as §5

For data set [23], the species on record is Rattus norvegicus. The data set can be described thus: Concentration that produces 50% of the maximal response to compound in rat thoracic aorta strips in the presence of verapamil. The data set is classed as functional. The method, boiled down: as §6
Where [24] appears, read: Rattus norvegicus, Thoracic aorta, read-out: Emax.
Setting [25] is: Rattus norvegicus, Thoracic aorta.

Regarding `S=C=Nc1ccc(Cc2ncc[nH]2)cc1`, the maximal effect (Emax) is 35% in the data set listed under Rattus norvegicus [1]; 68% in the data set listed under Rattus norvegicus [2]; 70% in the data set listed under Rattus norvegicus [3]; 100% in the data set listed under Rattus norvegicus [4] (setting [24]); 102% in the data set filed under Rattus norvegicus [5]; 79% in the data set filed under Rattus norvegicus [6]. For the same compound, the EC50 was 28.6 µM in the data set listed under Rattus norvegicus [7] (setting [25]); 25.5 µM in the data set listed under Rattus norvegicus [8]; 40.9 µM in the data set filed under Rattus norvegicus [9]; 38.9 µM in the data set listed under Rattus norvegicus [10]; 36 µM in the data set filed under Rattus norvegicus [11]; 31 µM in the data set listed under Rattus norvegicus [12].

Consider `S=C=Nc1ccc(CC2=NCCN2)cc1I`, for which the maximum response (Emax) worked out at 28% in the data set filed under Rattus norvegicus [2] and 31% in the data set listed under Rattus norvegicus [3]. Besides, the 50% effective concentration (EC50) stood at 58 µM in the data set filed under Rattus norvegicus [11] and 10 µM in the data set listed under Rattus norvegicus [12].

For `O=C(CCl)Nc1ccc(CC2=NCCN2)cc1`, the maximal effect (Emax) in the data set filed under Rattus norvegicus [2] stood at 32%; in the data set filed under Rattus norvegicus [3], 41%. The results for the EC50 in the data set filed under Rattus norvegicus [11] and in the data set listed under Rattus norvegicus [12] were 129 µM and 116 µM, respectively.

Regarding `Cc1ccc(CC2=NCCN2)cc1`, the figures for the Emax in the data set filed under Rattus norvegicus [2] and in the data set listed under Rattus norvegicus [3] were 5% and 14%, respectively. Moreover, the concentration for a half-maximal effect (EC50) in the data set filed under Rattus norvegicus [12] was determined as 57 µM.

Regarding `S=C=Nc1ccc(OCC2=NCCN2)cc1`, the Emax in the data set listed under Rattus norvegicus [1] was determined as 11%; in the data set filed under Rattus norvegicus [13], 110%; in the data set filed under Rattus norvegicus [2] it was 117%; in the data set filed under Rattus norvegicus [3], 108%; in the data set listed under Rattus norvegicus [4] (setting [24]), 100%; in the data set filed under Rattus norvegicus [5], 117%. Moreover, the EC50 in the data set filed under Rattus norvegicus [7] (setting [25]) stood at 17.2 µM; in the data set filed under Rattus norvegicus [8] it was 16.4 µM; in the data set listed under Rattus norvegicus [10], 52.1 µM; in the data set filed under Rattus norvegicus [11], 47 µM; in the data set listed under Rattus norvegicus [12] it was 69 µM; in the data set filed under Rattus norvegicus [14], 16.1 µM.

Take `O=C(CI)Nc1ccc(CC2=NCCN2)cc1`: the maximal effect (Emax) was 13% in the data set filed under Rattus norvegicus [2] and 25% in the data set filed under Rattus norvegicus [3]. Also, the EC50 in the data set listed under Rattus norvegicus [12] came out at 47 µM.

As for `CN(C)CCc1ccc(N=C=S)cc1`, the Emax in the data set listed under Rattus norvegicus [1] was 29%; in the data set listed under Rattus norvegicus [2] it was 113%; in the data set filed under Rattus norvegicus [3] it was 98%; in the data set filed under Rattus norvegicus [4] (setting [24]) it was 100%; in the data set listed under Rattus norvegicus [4] (rat, in vitro), 91% and 94%. The EC50 in the data set filed under Rattus norvegicus [7] is 16.9 µM and 16.3 µM; in the data set filed under Rattus norvegicus [7] (setting [25]) it was 16.8 µM; in the data set listed under Rattus norvegicus [10], 48.5 µM; in the data set listed under Rattus norvegicus [11] it was 33 µM; in the data set filed under Rattus norvegicus [12] it was 41 µM.

On to `Nc1ccc(CC2=NCCN2)cc1`, for which the values for the maximum response (Emax) in the data set filed under Rattus norvegicus [2] and in the data set filed under Rattus norvegicus [3] were 9% and 69%, respectively. For the same compound, the concentration giving a half-maximal response (EC50) is 31 µM in the data set listed under Rattus norvegicus [11] and 3 µM in the data set filed under Rattus norvegicus [12].

Take `S=C=Nc1ccc(CCC2=NCCN2)cc1`: the Emax in the data set listed under Rattus norvegicus [1] worked out at 21%; in the data set filed under Rattus norvegicus [2] it was 102%; in the data set listed under Rattus norvegicus [3], 107%; in the data set filed under Rattus norvegicus [4] (setting [24]) it was 100%; in the data set filed under Rattus norvegicus [5], 100%; in the data set filed under Rattus norvegicus [6] it was 114%. The EC50 in the data set filed under Rattus norvegicus [7] (setting [25]) amounted to 18.3 µM; in the data set filed under Rattus norvegicus [8], 14.9 µM; in the data set filed under Rattus norvegicus [9] it was 18.1 µM; in the data set filed under Rattus norvegicus [10] it was 67 µM; in the data set listed under Rattus norvegicus [11], 29 µM; in the data set listed under Rattus norvegicus [12], 29 µM.

Regarding `S=C=Nc1ccc(CC2=NCCN2)cc1`, the Emax in the data set listed under Rattus norvegicus [15] stood at 34%; in the data set filed under Rattus norvegicus [1] it was 42%; in the data set listed under Rattus norvegicus [16], 48%; in the data set filed under Rattus norvegicus [17], 94%; in the data set filed under Rattus norvegicus [2], 100%; in the data set filed under Rattus norvegicus [3] it was 118%. For the same compound, the Emax in the data set listed under Rattus norvegicus [4] (setting [24]) came to 100%; in the data set listed under Rattus norvegicus [4] (rat, in vitro), 100%; in the data set listed under Rattus norvegicus [18], 104%; in the data set listed under Rattus norvegicus [19], 105%. The EC50 was 45 µM and 5.8 µM in the data set filed under Rattus norvegicus [7]; 43 µM in the data set filed under Rattus norvegicus [8]; 54 µM in the data set listed under Rattus norvegicus [20]; 54 µM in the data set listed under Rattus norvegicus [21]; 12.7 µM in the data set filed under Rattus norvegicus [22]; 19.8 µM in the data set filed under Rattus norvegicus [10]. Besides, the 50% effective concentration (EC50) in the data set listed under Rattus norvegicus [23] came out at 21.4 µM; in the data set filed under Rattus norvegicus [11], 52 µM; in the data set filed under Rattus norvegicus [12], 48 µM.

Values taken from ChEMBL document CHEMBL1127547, “Synthesis and biological activities of a new set of irreversibly acting 2-(4'-isothiocyanatobenzyl)imidazoline analogs in rat thoracic aorta” (J Med Chem, 1994).
